Assay results of several laboratories.
Each line is one published result; the experiments were not run side by side.
Target: Phosphatidylinositol 4-phosphate 5-kinase type-1 gamma (PIP5K1C, Homo sapiens, UniProt O60331)

CNCc1ccccc1-c1csc([C@@H](C)Nc2nc(C)nc3cc(OC)c(OC)cc23)c1 — remaining binding (cell-free assay, competition with immobilised ligand; 1 µM): 88%
COc1cc(Cl)c(C(=O)N[C@@H](CN[C@H]2CC[C@@H](N)CC2)Cc2ccc(C#N)cc2)cc1-c1ccc(CN[C@H](C)c2ccc(C)cc2)o1 — remaining activity (enzyme activity, inhibitor; 1 µM): 96%
Cc1cc(NC(=O)c2cccc3cc(-c4cccc5[nH]nc(N)c45)ccc23)ccc1F — activity vs control (enzyme activity, inhibitor; 0.1 µM): 110%
Cc1ccc(C(=O)Nc2ccc(CN3CCN(C)CC3)c(C(F)(F)F)c2)cc1C#Cc1cnc2cccnn12 — remaining signal (cell-free assay; 23.5 nM): 100%
CN1CC(Oc2cnc(C#N)cc2-c2ccn3nc(NC(=O)C4CC4)cc3c2)C1 — inhibition (enzyme activity, inhibitor; 1 µM): -3%
Nc1ncnc2occ(-c3ccc(NC(=O)Nc4cc(C(F)(F)F)ccc4F)cc3)c12 — remaining signal (cell-free assay; 20 µM): 0%
Cc1cnc(NC2CCOCC2)nc1-n1cnc(C(=O)NC(CN)c2cc(F)cc(Cl)c2)c1 (centres unmarked) — remaining activity (enzyme activity, inhibitor, radiometric; 1 µM): 96%
O=C(CSc1nc2nccnc2c(=O)n1CCc1ccccc1)Nc1nccs1 — inhibition (enzyme activity, inhibitor; 10 µM): 12%
Cc1ccc(NC(=O)c2ccc(C)c(C(F)(F)F)c2)cc1C#Cc1nn(C2CCC(O)CC2)c2ncnc(N)c12 (centres unmarked) — remaining signal (cell-free assay; 10 µM): 98%
CC1=C(C#N)C(c2ccc3c(c2)c(NC(=O)c2ccccc2C)nn3C)C(C#N)=C(C)N1 — remaining binding (cell-free assay, competition with immobilised ligand; 1 µM): 91%
CS(=O)(=O)Nc1cccc(-c2csc(NC(=O)CSc3nc4nccnc4c(=O)n3CCc3ccccc3)n2)c1 — inhibition (enzyme activity, inhibitor; 10 µM): 0%
